Sampled rows, rich in hits. Any-hit rate of the full collection: about 5.8%.
Pf Dd2 inh: inhibitors of Plasmodium falciparum Dd2 growth | P. falciparum Dd2 growth, SYBR Green, 72 h; hits give low values | activity change, % at 10 µM | actives 2.3% (n = 94,000); in the data active = activity change below about -80%; inconclusive = no clear call, values can overlap the other calls
IDH1 R132H inh: inhibitors of human IDH1 R132H; O75874; IDH1 R132H reductase, diaphorase/resazurin fluorescence, 60 min; inhibition, % at 10 µM; actives 0.18% (n = 70,000); AID 624101; in the data active = inhibition above about 34%; inconclusive = no clear call, values can overlap the other calls; inactive = below about 11%
KDM4C inh: inhibitors of human demethylase GASC-1 KDM4C | GST-KDM4C 2-372, H3K9me3 peptide, LANCE TR-FRET | inhibition, % at 12.5 µM | AID 720574 | actives 0.15% (n = 96,000) | Q9H3R0;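 active = mean replicate inhibition above about 25%, with at least 55% of replicates also reaching it, limit read from the data, passing the limit was not always enough; inconclusive = only one of those two conditions met; inactive = neither condition met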
Target sequence (Q9H3R0 2-372 limits assumed): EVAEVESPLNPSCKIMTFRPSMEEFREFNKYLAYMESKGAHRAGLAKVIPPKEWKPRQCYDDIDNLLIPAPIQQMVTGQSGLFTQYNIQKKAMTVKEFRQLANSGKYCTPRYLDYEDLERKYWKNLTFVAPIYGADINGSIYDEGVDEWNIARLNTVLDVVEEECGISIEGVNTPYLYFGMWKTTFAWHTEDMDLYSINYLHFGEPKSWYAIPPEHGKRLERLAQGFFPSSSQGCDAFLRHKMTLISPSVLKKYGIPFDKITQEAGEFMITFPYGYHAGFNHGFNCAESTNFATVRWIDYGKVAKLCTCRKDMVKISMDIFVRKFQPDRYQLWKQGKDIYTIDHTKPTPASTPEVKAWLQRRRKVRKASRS
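Compound: one test concentration per compound; Material: GST-GASC-1 enzyme fragment 2-372; Amount: GASC-1 enzyme at 10 nM final in reaction; Also added: H3K9me3 peptide substrate, Fe(II), 2-oxoglutarate; Technique: LANCE TR-FRET; Times: 30 min demethylation and 1 h detection at room temperature.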
Tcruzi prolif: T. cruzi proliferation inhibition. T. cruzi beta-gal in NIH3T3, GalScreen luminescence, 90 h. inhibition, % at 8.34 µM. actives 5.9% (n = 77,000);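 active = mean inhibition above about 93%, with at least 55% of replicates each passing it, limit read from the data, passing the limit was not always enough; inconclusive = only one of those two conditions holds; inactive = neither condition holds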
Hits are given with their value; . = inactive; ? = inconclusive; / = not tested or not shown; ! = not confirmed by another sample.

SMILES	Pf Dd2 inh	IDH1 R132H inh	KDM4C inh	Tcruzi prolif
C[C@@H]1CN([C@H](C)CO)C(=O)c2cccc(NC(=O)Nc3ccc(F)cc3)c2O[C@@H]1CN(C)Cc1ccc(C(=O)Nc2ccccc2N)cc1	-89	/	.	/
CC=Cc1ccc2n(c1=O)C[C@@H]1[C@@H](CO)[C@H](C(=O)NCc3ccccn3)[C@H]2N1CCC (mixture of isomers)	.	/	.	.
COc1ccc(CNC(=O)C[C@H]2C[C@H]3c4cc(NC(=O)CC5CC5)ccc4O[C@H]3[C@@H](CO)O2)cc1	.	.	.	.
CC(C)C#Cc1ccc([C@H]2[C@H](CO)N3CCCCN(C(=O)c4ccc5c(c4)OCO5)C[C@@H]23)cc1	.	/	.	.
N#C[C@H]1[C@H](c2ccc(C3=CCCCC3)cc2)[C@H](CO)N1C(=O)NC1CCCC1	.	/	.	/
CO[C@H]1CN(C)C(=O)c2cc(NS(C)(=O)=O)ccc2OC[C@H](C)N(C(=O)CC2CC2)C[C@H]1C	.	45	.	.
C[C@@H]1CN([C@@H](C)CO)C(=O)c2cc(NC(=O)Nc3ccc(F)cc3)ccc2O[C@@H](C)CCCCO[C@@H]1CN(C)Cc1ccc2c(c1)OCO2	-83	/	.	.
COc1ccc(C#Cc2cnc3c(c2)C(=O)N([C@@H](C)CO)C[C@H](C)[C@H](CN(C)C(=O)c2ccccc2F)O3)cc1	-82	.	.	.
C[C@H]1CN([C@@H](C)CO)C(=O)c2c(c3ccccc3n2C)-c2ccccc2CO[C@@H]1CN(C)Cc1cccc(O)c1	-88.5	/	.	/
COc1ccc(C#Cc2ccc3c(c2)[C@H]2[C@H](CCN2C(=O)C2CCCCC2)[C@H](CO)N3)cc1	.	/	.	.
C[C@@H]1CCCCO[C@H](CN(C)C(=O)Nc2ccc(F)cc2)[C@@H](C)CN([C@@H](C)CO)C(=O)c2cc(NS(=O)(=O)c3ccccc3)ccc2O1	.	.	.	.
C[C@H](CO)N1C[C@H](C)[C@H](CN(C)C(=O)CC2CC2)Oc2cc(C#CCN(C)C)ccc2S1(=O)=O	.	.	.	.
COc1ccc2c3c(n(C)c2c1)[C@H](CO)N(Cc1cccc(F)c1)CC31CCN(C(=O)Cc2ccccc2)CC1	-83	/	.	/
C[C@H](CO)N1C[C@H](C)[C@@H](CN(C)Cc2ccc3c(c2)OCO3)Oc2ccc(NC(=O)Nc3ccc4c(c3)OCO4)cc2CC1=O	-91.2	.	.	.
C[C@@H]1CCCCO[C@@H](CN(C)C(=O)Nc2ccccc2)[C@H](C)CN([C@@H](C)CO)C(=O)c2cc(NC(=O)CCC(F)(F)F)ccc2O1	/	.	.	.
Cc1noc(C)c1S(=O)(=O)Nc1ccc2c(c1)CC(=O)N([C@@H](C)CO)C[C@@H](C)[C@@H](CN(C)Cc1ccc(C(=O)Nc3ccccc3N)cc1)O2	-93	/	.	/
COc1ccc(CN(C)C[C@H]2OCCCC[C@@H](C)Oc3ccc(NC(=O)Nc4ccc(C(F)(F)F)cc4)cc3C(=O)N([C@@H](C)CO)C[C@H]2C)cc1	-87.5	/	/	.
C[C@H]1CN([C@@H](C)CO)C(=O)c2ccccc2-c2ccccc2CO[C@H]1CN(C)Cc1ccc(C(F)(F)F)cc1	-92	/	.	/
COC(=O)c1cccc(NC(=O)COc2cc(C)ccc2C)c1	/	.	/	/
CC(C)C#Cc1ccc([C@@H]2[C@H](CO)N3CCCCN(C(=O)c4ccc5c(c4)OCO5)C[C@@H]23)cc1	-83	/	.	.
COc1cccc(N(CC(=O)Nc2cccc(Cl)c2)S(C)(=O)=O)c1	/	.	/	/
CCCNC(=O)C[C@@H]1C[C@H]2c3cc(NC(=O)CC4CC4)ccc3O[C@H]2[C@H](CO)O1	.	?	41	.
C[C@@H]1CN([C@@H](C)CO)C(=O)c2cccc(NC(=O)c3cnccn3)c2O[C@@H]1CN(C)Cc1ccc(Cl)c(Cl)c1	.	/	.	.
O=C(c1ccc2c(c1)OCO2)N1C[C@@H]2N[C@H](C1)C2c1ccc(/C=C/c2ccccc2)cc1 (some centres not stated)	-89!	/	.	/
Cc1ccc(-c2ccc3c(c2)O[C@H](CN(C)C(=O)NC(C)C)[C@H](C)CN([C@@H](C)CO)S3(=O)=O)cc1	.	.	.	.
CCCN1[C@@H]2c3ccc(-c4ccccc4)c(=O)n3C[C@@H]2[C@@H](CO)[C@@H]1C(=O)N[C@@H](C)c1ccccc1	.	/	.	.
COc1ccc(CN(C)C[C@H]2OCCCC[C@H](C)Oc3ccc(NC(=O)Nc4ccc(C(F)(F)F)cc4)cc3C(=O)N([C@H](C)CO)C[C@@H]2C)cc1	.	.	.	.

From PubChem BioAssay
